Data as given in ChEMBL document CHEMBL5029154, “Design, Synthesis, and Biological Evaluation of Organic Nitrite (NO2-) Donors as Potential Anticerebral Ischemia Agents” (J Med Chem, 2021).
In brackets after ≈: the same amount, converted by molar mass. Activity calls are given as the source filed them. The rule behind the calls is not given here.

Columns and labels:
[1] = Photostability of the compound under light at 200 uM measured after 24 hrs by HPLC analysis; assay type: physicochemical
[2] = Stability of the compound in rat plasma assessed as half life at 200 uM measured after 24 hrs by HPLC analysis; assay type: ADME, cell-free
[3] = GSH reactivity assessed as reaction rate measured at 1 equiv of GSH upto 24 hrs by HPLC analysis; assay type: ADME
[4] = GSH reactivity assessed as reaction rate measured at 8 equiv of GSH upto 24 hrs by HPLC analysis; assay type: ADME
[5] = Solubility of compound in water; assay type: physicochemical
[6] = Drug metabolism in Sprague-Dawley rat assessed as peak nitrite release in plasma at 10 mg/kg, iv measured upto 120 mins by ion chromatography; assay type: ADME, organism-based; conditions: in vivo, 2 h
How it was run: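 Male SD rats (N = 3/group) received a single iv dose. Plasma was sampled at 2, 5, 15, 30, 60, 90 and 120 min. Nitrite was quantified by ion chromatography. Values are mean ± SD.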

[7] = Neuroprotective activity against in OGD/R-induced rat cortical neuron apoptosis assessed as necrotic cells pretreated at 1.8 uM for 24 hrs followed by subjected to OGD for 2 hrs measured after 24 hrs under normoxic condition by PI/FITC-H staining based flow cytometry (reference value: 3.68%); assay type: functional, Cortical neurone
Cortical neurone [8] = test: Neuroprotective activity against in OGD/R-induced rat cortical neuron cytotoxicity assessed as decrease in cell viability pretreated at 1.8 uM for 24 hrs followed by subjected to OGD for 2 hrs measured after 24 hrs under normoxic condition by MTT assay; assay type: functional, tissue-based
How it was run: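 Primary rat cortical neurons from enzymatically digested cortex, plated on poly-lysine in DMEM/10% FBS for 4 h. Pretreated 24 h in neuron basal medium with 2% B27, then glucose/FBS-free DMEM at 1% O2. Returned to 10% FBS DMEM under normoxia for 24 h. Viability by MTT; three independent experiments, mean SD.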

Cortical neurone [9] = test: (§1) Neuroprotective activity against in OGD/R-induced rat cortical neuron cytotoxicity assessed as activation of NO/cGMP/PKG pathway by measuring increase in cGMP level pretreated at 1.8 uM for 24 hrs followed by subjected to OGD for 2 hrs measured after 24 hrs under normoxic condition by ELISA; assay type: functional, tissue-based
Cortical neurone [10] = test: as §1, with “PKG expression” for “cGMP level”, “Western blot analysis” for “ELISA”; assay type: functional, tissue-based
Cortical neurone [11] = test: as §1, with “condition in presence of NS2028” for “condition”; assay type: functional, tissue-based
Rattus norvegicus [12] = test: Neuroprotective activity against middle cerebral artery occlusion-induced ischemia-reperfusion injury Sprague-Dawley rat model assessed as decrease in cerebral infarct volume at 95 to 9500 microg/kg, iv pretreated for 2 hrs followed by reperfusion measured after 24 hrs; assay type: functional, organism-based; conditions: dose 95-9500 µg/kg
How it was run: (§2)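 Male SD rats (N = 8/group) were dosed iv at 95, 950 or 9500 μg/kg 2 h before 2 h MCAO (nylon suture, chloral hydrate anesthesia), then reperfused. Where used, PTIO 1 mg/kg iv was given 30 min before compound. At 24 h, blinded assessment covered Longa deficit score, TTC-stained 2 mm sections (infarct area/whole area), and edema by wet/dry weight.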

Rattus norvegicus [13] = test: Neuroprotective activity against middle cerebral artery occlusion-induced ischemia-reperfusion injury Sprague-Dawley rat model assessed as decrease in cerebral edema degree at 95 to 9500 microg/kg, iv pretreated for 2 hrs followed by reperfusion measured after 24 hrs; assay type: functional, organism-based; conditions: dose 95-9500 µg/kg; how it was run: as §2
Rattus norvegicus [14] = test: Neuroprotective activity against middle cerebral artery occlusion-induced ischemia-reperfusion injury Sprague-Dawley rat model assessed as decrease in neurologic deficit scores at 95 to 9500 microg/kg, iv pretreated for 2 hrs followed by reperfusion measured after 24 hrs; assay type: functional, organism-based; conditions: dose 95-9500 µg/kg; how it was run: as §2
Rattus norvegicus [15] = test: Neuroprotective activity against middle cerebral artery occlusion-induced ischemia-reperfusion injury Sprague-Dawley rat model assessed as decrease in cerebral infarct volume at 950 microg/kg, iv pretreated for 2 hrs followed by reperfusion measured after 24 hrs in presence of PTIO; assay type: functional, organism-based; conditions: dose 950.0 µg/kg; how it was run: as §2
Rattus norvegicus [16] = test: Neuroprotective activity against middle cerebral artery occlusion-induced ischemia-reperfusion injury Sprague-Dawley rat model assessed as decrease in cerebral edema degree at 950 microg/kg, iv pretreated for 2 hrs followed by reperfusion measured after 24 hrs in presence of PTIO; assay type: functional, organism-based; conditions: dose 950.0 µg/kg; how it was run: as §2
Rattus norvegicus [17] = test: Neuroprotective activity against middle cerebral artery occlusion-induced ischemia-reperfusion injury Sprague-Dawley rat model assessed as decrease in neurologic deficit scores at 950 microg/kg, iv pretreated for 2 hrs followed by reperfusion measured after 24 hrs in presence of PTIO; assay type: functional, organism-based; conditions: dose 950.0 µg/kg; how it was run: as §2
Rattus norvegicus [18] = test: Neuroprotective activity against middle cerebral artery occlusion-induced ischemia-reperfusion injury Sprague-Dawley rat model assessed as decrease in brain infarct volume at 95 to 9500 microg/kg, iv treated immediately reperfusion measured after 24 hrs; assay type: functional, organism-based; conditions: dose 95-9500 µg/kg
How it was run: (§3)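 Male SD rats (12 weeks, 200–220 g; N = 8/group) underwent MCAO under […] (350 mg/kg) using a nylon intraluminal suture for 2 h, then reperfusion. Compound (95, 950 or 9500 μg/kg) was given iv immediately after reperfusion; where used, PTIO 1 mg/kg iv was given 30 min before. At 24 h, blinded scoring covered Longa neurological deficit, TTC infarct area/whole area, and edema from wet/dry brain weight (105 °C, 24 h).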

Rattus norvegicus [19] = test: (§4) Neuroprotective activity against middle cerebral artery occlusion-induced ischemia-reperfusion injury Sprague-Dawley rat model assessed as decrease in cerebral edema degree at 95 to 9500 microg/kg, iv treated immediately reperfusion measured after 24 hrs; assay type: functional, organism-based; conditions: dose 95-9500 µg/kg; how it was run: as §3
Rattus norvegicus [20] = test: Angiogenic activity in middle cerebral artery occlusion-induced ischemia-reperfusion injury Sprague-Dawley rat model assessed as tube formation in cerebral ischemic penumbra at 95 to 9500 microg/kg, iv treated immediately reperfusion measured after 7 days by immunofluoresence assay; assay type: functional, organism-based; conditions: dose 95-9500 µg/kg, time 7.0 day
How it was run: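 After MCAO/reperfusion, SD rats (N = 5/group) were dosed iv immediately after reperfusion and then daily for 7 days, with or without PTIO. Paraffin brain sections (3 μm) were immunostained for CD31, Ki67 and Aurora B with DAPI. Vascular density was CD31⁺/DAPI⁺; proliferating endothelium was CD31⁺Ki67⁺/CD31⁺.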

Rattus norvegicus [21] = test: as §4, with “increase in CD31 expression” for “decrease”, “ischemic penumbra” for “edema degree”, “950” for “9500”, “hrs by immunofluoresence assay” for “hrs”; assay type: functional, organism-based; conditions: dose 95-950 µg/kg
Rattus norvegicus [22] = test: (§5) Neuroprotective activity against middle cerebral artery occlusion-induced ischemia-reperfusion injury Sprague-Dawley rat model assessed as increase in Ki67+ cells in cerebral ischemic penumbra at 95 to 950 microg/kg, iv treated immediately reperfusion measured after 24 hrs by immunofluoresence assay; assay type: functional, organism-based; conditions: dose 95-950 µg/kg
Rattus norvegicus [23] = test: as §5, with “AuroraB +” for “Ki67+”; assay type: functional, organism-based; conditions: dose 95-950 µg/kg
Rattus norvegicus [24] = test: as §5, with “CD31 expression” for “Ki67+ cells”, “hrs in presence of PTIO” for “hrs”; assay type: functional, organism-based; conditions: dose 95-950 µg/kg
Rattus norvegicus [25] = test: as §5, with “AuroraB +” for “Ki67+”, “hrs in presence of PTIO” for “hrs”; assay type: functional, organism-based; conditions: dose 95-950 µg/kg

In the case of `O=C(/C(=C/c1ccccc1)C[N+](=O)[O-])c1ccccc1`, the Stability [1] is reported as “Stable”, the half-life at 200 µM [2] is reported as 5.3 h and the Activity [3] is reported as 0.0214 h⁻¹. For the same compound, the Activity [4] was 0.0363 h⁻¹, the solubility [5] was 33.2 µg/mL (≈ 124 µM) and the Drug metabolism [6] was “Metabolite_Detected”. For the same compound, the Activity [7] was 1.28%, the Activity (Cortical neurone [8]) was “Active” and the Activity (Cortical neurone [9]) was “Active”. The Activity (Cortical neurone [10]) was “Active”, the Activity (Cortical neurone [11]) was “inactive” and the Activity (Rattus norvegicus [12]) was “Active”. For the same compound, the Activity (Rattus norvegicus [13]) was “Active”, the Activity (Rattus norvegicus [14]) was “Active” and the Activity (Rattus norvegicus [15]) was “inactive”. For the same compound, the Activity (Rattus norvegicus [16]) was “inactive”, the Activity (Rattus norvegicus [17]) was “inactive” and the Activity (Rattus norvegicus [18]) was “Active”. For the same compound, the Activity (Rattus norvegicus [19]) was “Active”, the Activity (Rattus norvegicus [20]) was “Active” and the Activity (Rattus norvegicus [21]) was “Active”. For the same compound, the Activity (Rattus norvegicus [22]) was “Active”, the Activity (Rattus norvegicus [23]) was “Active” and the Activity (Rattus norvegicus [24]) was “inactive”. The Activity (Rattus norvegicus [25]) was “inactive”.
